In assay [1] the target is T1, Growth factor receptor-bound protein 2 (Homo sapiens, UniProt P62993). The experiment in a line: Displacement of biotin-Ahx-PSpYVNVQN from Grb2-SH2 at 5 mM by competition binding assay.
Target sequence in this assay (P62993 whole entry, looked up): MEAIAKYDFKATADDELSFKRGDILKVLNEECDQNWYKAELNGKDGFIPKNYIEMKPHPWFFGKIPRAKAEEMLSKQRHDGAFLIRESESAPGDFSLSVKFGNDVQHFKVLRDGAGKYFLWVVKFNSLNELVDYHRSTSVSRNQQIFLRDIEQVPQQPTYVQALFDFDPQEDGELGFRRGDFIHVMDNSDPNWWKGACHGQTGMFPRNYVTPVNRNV
Assay [2] concerns the target T1, Growth factor receptor-bound protein 2. The experiment in a line: Displacement of biotin-Ahx-PSpYVNVQN from Grb2-SH2 by competition binding assay.
Target sequence in this assay (P62993 whole entry): as the sequence (P62993 whole entry, looked up) above
Assay [3] deals with MCF7. The experiment in a line: Cytotoxicity against HER2-positive human MCF7 cells after 24 hrs by MTT assay. The assay is classed as functional, cell-based. The conditions noted are these: MCF7, 24 h. Summed up:
(§1)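 Human breast cancer cells tested at 50 and 100 μM: HER2-positive MCF7 and HER2-negative MCF7 and MDA-231. N1 fibroblasts were run alongside at the same two concentrations.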
(Tetrazolium dyes change colour on reduction, which living cells bring about.)

In assay [4] the test system is MCF7. The experiment in a line: Cytotoxicity against HER2-negative human MCF7 cells after 24 hrs by MTT assay. The assay is classed as functional, cell-based. Summed up:
as §1

The test system of another assay is MDA-MB-231. The experiment in a line: Cytotoxicity against HER2-negative human MDA231 cells after 24 hrs by MTT assay. The assay is classed as functional, cell-based. A digest of the protocol: as §1
In assay [5] the target is T1, Growth factor receptor-bound protein 2. The experiment in a line: Inhibition of HER2-Grb2 interaction in HER2-positive human MCF7 cells assessed as decrease in interaction at 50 uM by immunoblotting. Also on record: scale not given: the % may be the effect or the level left. The assay is classed as cell-based. On the technique in general: In western blotting, separated proteins are transferred to a membrane and probed.
Target sequence in this assay (P62993 whole entry, looked up): as above

What is called inhibition is the change of the read-out against control, counted positive when it falls. Usually IC50 stands for the concentration needed to halve the response being measured.

The source made the active and inactive calls. The rule behind the calls is not given here.

In assay [1], `CC(=O)N[C@H](Cc1ccc(OP(=O)(O)O)cc1)C(=O)NCCCN1CCCNC1=O` showed an inhibition below 10%.

`CC(=O)N[C@@H](Cc1ccc(OP(=O)(O)O)cc1)C(=O)NC1(CCN2CCCNC2=O)CCCCC1`: the half-inhibitory concentration (IC50) is 56 µM in assay [2] and 100 µM with MCF7 [3]. Moreover, the outcome in the assay on MCF7 [4] and in the assay on MDA-MB-231 was inactive. In addition, in assay [5], the Activity came out at 30%.

Regarding `CCCC(=O)N[C@@H](Cc1ccc(OP(=O)(O)O)cc1)C(=O)NCCN1CCNC1=O`, the IC50 in assay [2] came out at 1330 µM.

In assay [2], `O=C(O)C[C@@H](Cc1ccc(CP(=O)(O)O)cc1)C(=O)NC1(C(=O)N[C@@H](CC(=O)O)C(=O)NCCCc2cccc3ccccc23)CCCCC1` showed a 50% inhibitory concentration (IC50) of 0.008 µM.

For `O=C(N[C@@H](Cc1ccc(OP(=O)(O)O)cc1)C(=O)NCCN1CCNC1=O)c1ccccc1`, the inhibition in assay [1] is below 10%.

`CC(=O)N[C@@H](Cc1ccc(OP(=O)(O)O)cc1)C(=O)NCCCN1CCCNC1=O`: in assay [2], the IC50 was found to be 174 µM.

In turn, `CCCC(=O)N[C@@H](Cc1ccc(OP(=O)(O)O)cc1)C(=O)NCCCN1CCCNC1=O` had an IC50 in assay [2] of 314 µM.

Consider `O=C(N[C@@H](Cc1ccc(OP(=O)(O)O)cc1)C(=O)NCCCN1CCCC1=O)c1ccccc1`, for which, in assay [1], the inhibition is below 10%.

Molecule `CC(=O)NC(Cc1ccc(OP(=O)(O)O)cc1)C(=O)NCCCN1CCCNC1=O` (racemic) yielded an IC50 in assay [2] of 2310 µM.

For the molecule `CCCC(=O)N[C@@H](Cc1ccc(OP(=O)(O)O)cc1)C(=O)NCCCN1CCCC1=O`, in assay [1], the inhibition was below 10%.

In turn, `CC(=O)N[C@@H](Cc1ccc(OP(=O)(O)O)cc1)C(=O)NCCN1CCNC1=O` displayed an inhibition in assay [1] below 10%.

In the case of `CC(=O)N[C@@H](Cc1ccc(OP(=O)(O)O)cc1)C(=O)NCCc1cnc[nH]1`, in assay [1], the inhibition is below 10%.

`O=C(N[C@@H](Cc1ccc(OP(=O)(O)O)cc1)C(=O)NCCCN1CCCNC1=O)c1ccccc1` had an inhibition in assay [1] below 10%.

In the case of `CC(=O)N[C@@H](Cc1ccc(OP(=O)(O)O)cc1)C(=O)NCCCN1CCCC1=O`, in assay [1], the inhibition was below 10%.

For the origin of these results see ChEMBL document CHEMBL1671796, “Development of non-peptide ligands of growth factor receptor-bound protein 2-SRC homology 2 domain using molecular modeling and NMR spectroscopy” (J Med Chem, 2011).
